Experimental data taken from ChEMBL document CHEMBL3351951, “2-Octadecynoic acid as a dual life stage inhibitor of Plasmodium infections and plasmodial FAS-II enzymes” (Bioorg Med Chem Lett, 2014).
In brackets after ≈: the same amount, converted by molar mass. Activity calls are given as the source filed them. The calls are words filed in the database; no cut-off is given here.

Key:
[1] = Inhibition of Plasmodium falciparum FabZ
Procedure, shortened: (§1)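 Recombinant P. falciparum FAS-II enzymes (FabI, FabZ, FabG) were assayed for inhibition. IC50 values (μg/ml) are the average of at least two independent assays run in duplicate.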

[2] = Inhibition of Plasmodium falciparum FabG; procedure, shortened: as §1
Plasmodium berghei [3] = assay: Antimalarial activity against liver stage of GFP-expressing Plasmodium berghei infected in human Huh7 cells assessed as reduction in parasite load treated after 2 hrs of infection for 46 hrs by confocal microscopy; format: functional, organism-based; details: Huh-7
Procedure, shortened: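 Huh7 hepatoma cells infected with GFP-expressing P. berghei sporozoites. Treated at 2 hpi for 46 h at single fixed concentrations; vehicle DMSO 0.4%. Cells fixed in 4% PFA. Exo-erythrocytic forms immunolabelled with anti-PbHsp70 and an Alexa-488 secondary antibody; nuclei stained with Hoechst. Imaged by confocal microscopy.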

Plasmodium falciparum = assay: Antimalarial activity against blood stage of multidrug-resistant Plasmodium falciparum K1 after 72 hrs by [3H]hypoxanthine incorporation assay; format: functional, organism-based
Procedure, shortened: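 Blood-stage P. falciparum K1 growth is measured by 3H-hypoxanthine incorporation. IC50 is given in μg/ml as the mean of at least two independent assays, each run in duplicate.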

[4] = Cytotoxicity against human HuH7 cells assessed as cell viability by Alamar Blue assay; format: cell-based; details: huh-7
Procedure, shortened: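 Host-cell viability was measured in the same P. berghei-infected Huh7 wells. Cells were treated from 2 hpi, and Alamar Blue fluorescence was read at the time of infection analysis (48 hpi). Cell confluency is reported in arbitrary units.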

[5] = Inhibition of Plasmodium falciparum FabI; procedure, shortened: as §1
Danio rerio [6] = species: Danio rerio; assay: Hepatotoxicity in zebrafish larvae during 3 to 6 days of post-fertilization; format: organism-based; details: in vivo
Procedure, shortened: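 Larvae with DsRed-fluorescent livers are exposed from 3 dpf for 3 days, at a range of concentrations up to each compound's maximum tolerated concentration. Vehicle is 1% DMSO, and paracetamol 300 μM is the positive control. At 6 dpf, livers are imaged and scored as normal, reduced fluorescence, reduced size, enlarged or absent.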

[7] = Critical micelle concentration of the compound in 1X phosphate-buffered saline containing rhodamine 6G at 2.5 x 10^-6 M by spectrophotometry; format: ADME; details: buffer
Plasmodium berghei [8] = assay: Antimalarial activity against liver stage of Plasmodium berghei infected in human Huh7 cells assessed as reduction in parasite load treated after 2 hrs of infection for 46 hrs by luciferase assay; format: functional, organism-based; details: Huh-7, Liver
Procedure, shortened: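 Huh7 hepatoma cells infected with luciferase-expressing P. berghei sporozoites. Parasite load measured by luciferase signal at 44 hpi (48 hpi in the figure legend) and expressed as percent of control. IC50 is the average of at least two independent assays run in duplicate.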

L6 = assay: Cytotoxicity against rat L6 cells; format: cell-based
Danio rerio [9] = species: Danio rerio; assay: Hepatotoxicity in zebrafish larvae at 300 uM measured during 3 to 6 days of post-fertilization; format: organism-based; details: in vivo
Procedure, shortened: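 Larvae with DsRed-fluorescent livers were exposed from 3 to 6 dpf; vehicle was 1% DMSO. At 6 dpf, livers were photographed under a stereomicroscope and scored as normal, reduced fluorescence, reduced size, enlarged or absent. Paracetamol 300 μM served as the positive control.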

O=C(O[C@@H]1Cc2c(O)cc(O)cc2O[C@@H]1c1cc(O)c(O)c(O)c1)c1cc(O)c(O)c(O)c1 [EPIGALOCATECHIN GALLATE]
IC50 [1]: 0.03 µg/mL (≈ 0.0654 µM) | IC50 [2]: 0.2 µg/mL (≈ 0.436 µM)

CCCCCCCCCCCCCCCC#CC(=O)O
inhibition (Plasmodium berghei [3]): Active | IC50 (Plasmodium falciparum): 6 µg/mL (≈ 21.4 µM) | IC50 [1]: 0.28 µg/mL (≈ 0.998 µM) | Activity [4]: Non-toxic | IC50 [5]: 0.3 µg/mL (≈ 1.07 µM) | MTD (Danio rerio [6]): 1 µM | CMC [7]: 50 µg/mL | IC50 (Plasmodium berghei [8]): 0.34 µg/mL (≈ 1.21 µM) | IC50 [2]: 0.8 µg/mL (≈ 2.85 µM)

COc1cc([C@@H]2c3cc4c(cc3[C@H](O)[C@H]3COC(=O)[C@H]23)OCO4)cc(OC)c1OC [PODOFILOX]
IC50 (L6): 0.02 µg/mL (≈ 0.0483 µM)

CCCCCCCCCCCCCCCC(=O)O [PALMITIC ACID]
IC50 [1]: > 100 µg/mL | IC50 [5]: > 100 µg/mL | MTD (Danio rerio [6]): 700 µM | IC50 (Plasmodium berghei [8]): > 25 µg/mL | IC50 [2]: > 100 µg/mL

Oc1cc(Cl)ccc1Oc1ccc(Cl)cc1Cl [TRICLOSAN]
IC50 [5]: 0.015 µg/mL (≈ 0.0518 µM)

CC(=O)Nc1ccc(O)cc1 [ACETAMINOPHEN]
Activity (Danio rerio [9]): Toxic

CCCCCCCCCCCC#CC(=O)O
IC50 [1]: 3.5 µg/mL (≈ 15.6 µM) | Activity [4]: Non-toxic | IC50 [5]: 1.2 µg/mL (≈ 5.35 µM) | MTD (Danio rerio [6]): 1.2 µM | IC50 (Plasmodium berghei [8]): 2.87 µg/mL (≈ 12.8 µM) | IC50 [2]: 5.5 µg/mL (≈ 24.5 µM)
